Source: ChEMBL document CHEMBL1124445, “Synthesis and pharmacology of a series of 3- and 4-(phosphonoalkyl)pyridine- and -piperidine-2-carboxylic acids. Potent N-methyl-D-aspartate receptor antagonists” (J Med Chem, 1989)

Legend:
Mus musculus = experiment: Ability to protect against NMDA-induced lethality in mice after intraperitoneal administration; type: functional; conditions: ip, read-out: MED
Procedure, shortened: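 Mice received the test drug ip 30 min before NMDA at 200 mg/kg ip; compounds were racemic. Five animals per dose. The endpoint was survival for more than 30 min after the NMDA injection. MED is the dose at which at least three of the five mice survived. The highest dose tested was 160 mg/kg.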

[1] = Percent displacement determined by inhibition of [3H]CPP binding against NMDA receptor in mice at 10 uM
[2] = Percent displacement determined by inhibition of [3H]-CPP binding against N-methyl-D-aspartate glutamate receptor in mice at 10 uM
[3] = Compound was evaluated for the inhibition of the binding of [3H]-CPP against NMDA receptor in mice
Procedure, shortened: (§1)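 Racemic compounds tested for displacement of [3H]CPP binding to the NMDA receptor. Affinity reported as IC50 in nM.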

[4] = Compound was evaluated for the inhibition of the binding of [3H]CPP against N-methyl-D-aspartate glutamate receptor in mice; procedure, shortened: as §1
[5] = Compound was evaluated for the inhibition of the binding of [3H]CPP against NMDA in mice

Work on `O=C(O)c1ncccc1CP(=O)(O)O` yielded a minimal effective dose (Mus musculus) of over 160 mg/kg and a Displacement [1] of -18%.

Compound `O=C(O)c1cc(CP(=O)(O)O)ccn1` has a minimal effective dose (Mus musculus) of over 160 mg/kg and a Displacement [1] of 4%.

`O=C(O)[C@@H]1C[C@H](CCCCP(=O)(O)O)CCN1` gave a minimal effective dose (Mus musculus) of over 160 mg/kg and a Displacement [2] of 26%.

`O=C(O)[C@H]1NCCC[C@H]1CCP(=O)(O)O` showed a minimal effective dose (Mus musculus) of 160 mg/kg and an IC50 [3] of 1000 nM.

For `O=C(O)[C@@H]1C[C@H](CCP(=O)(O)O)CCN1`, the minimal effective dose (Mus musculus) was over 160 mg/kg and the IC50 [4] was 6600 nM.

In the case of `O=C(O)c1ncccc1/C=C\P(=O)(O)O`, the minimal effective dose (Mus musculus) is reported as over 160 mg/kg and the Displacement [2] is reported as 20%.

For `O=C(O)[C@@H]1C[C@H](CCCP(=O)(O)O)CCN1`, the minimal effective dose (Mus musculus) was 40 mg/kg and the IC50 [4] was 120 nM.

With `O=C(O)c1ncccc1CCP(=O)(O)O` the minimal effective dose (Mus musculus) was over 160 mg/kg and the IC50 [3] was 3500 nM.

With `O=C(O)[C@@H]1C[C@H](CP(=O)(O)O)CCN1` [SELFOTEL] the minimal effective dose (Mus musculus) was 10 mg/kg and the IC50 [3] was 95 nM.

For `O=C(O)c1cc(CCCCP(=O)(O)O)ccn1`, the minimal effective dose (Mus musculus) was over 160 mg/kg and the Displacement [2] was 25%.

In the case of `O=C(O)c1cc(CCCP(=O)(O)O)ccn1`, the minimal effective dose (Mus musculus) is reported as over 160 mg/kg and the Displacement [2] is reported as 34%.

Compound `NC(CCCCCP(=O)(O)O)C(=O)O` (stereo unspecified) [AP-7] has a minimal effective dose (Mus musculus) of 160 mg/kg and an IC50 [5] of 320 nM.

For `O=C(O)C1CN(CCCP(=O)(O)O)CCN1` (stereo unspecified), the minimal effective dose (Mus musculus) was 2.5 mg/kg and the IC50 [4] was 72 nM.

In the case of `O=C(O)c1ncccc1/C=C/P(=O)(O)O`, the minimal effective dose (Mus musculus) is reported as over 160 mg/kg and the Displacement [2] is reported as 26%.

For `O=C(O)c1cc(CCP(=O)(O)O)ccn1`, the minimal effective dose (Mus musculus) was over 160 mg/kg and the IC50 [4] was 3500 nM.

Compound `O=C(O)[C@H]1NCCC[C@H]1CP(=O)(O)O` has a Displacement [2] of 19%.
